Assay results: ChEMBL document CHEMBL4513216, “Probing the Open Global Health Chemical Diversity Library for Multistage-Active Starting Points for Next-Generation Antimalarials” (ACS Infect Dis, 2020)

test: Toxicity liver stage against HepG2, at 10uM; format: cell-based; set-up: test concentration 10 uM, cell line HepG2-A16-CD81EGFP; settings: human, HepG2-A16-CD81EGFP cells; read-out: INHIBITION
How it was run: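 Uninfected HepG2-A16-CD81EGFP cells, 3 × 10^3 per well, 1536-well, plated on prespotted compound at 10 μM final, parasite-free screening media added to match infected plates; puromycin 10 μM positive, DMSO 0.5% negative; run in parallel with 48 h PbLuc assay at 37 °C, 5% CO2; viability by CellTiter-Glo luminescence, normalized to controls.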

| Structure (SMILES) | cytotoxicity at 10 µM [%] |
| --- | --- |
| Cc1ncoc1C(=O)N1CCOC(Cc2ccccc2)C1 (centres undefined) | 2.23 |
| CCN(C(=O)c1cccc2c1OCO2)c1ccccc1 | 0.944 |
| CCN(CC)c1nc2ccsc2c(=O)n1CCC(=O)NCc1ccco1 | 9.87 |
| CC1(C)CNC(=O)CN(C(=O)COc2ccccc2)C1 | 1.4 |
| COC1CCN(C(=O)Nc2ccccc2)CC(=O)N(C)c2ccccc21 (centres undefined) | 2.94 |
| CC(C)CCN1C(=O)C2(NC(=O)c3ccccc3O2)c2ccccc21 (centres undefined) | 4.02 |
| O=C(c1nc(Cc2c[nH]c3ccccc23)no1)N1CCCCC1 | 6.04 |
| Cc1cc(C)nc(NCCC(=O)Nc2ccc(Cn3cncn3)cc2)n1 | -2.82 |
| O=C(c1ccccc1F)N1CCN(c2ccc(-n3cccc3)nn2)CC1 | 53.2 |
| CCS(=O)(=O)N1CCc2nc(N3CCOCC3)nc(N(C)C)c2CC1 | 21.3 |
| CN1C(=O)CC2(CCN(S(=O)(=O)C3CC3)CC2)c2ccccc21 | 2.04 |
| CCCS(=O)(=O)NCC1OCCc2cn(CC3CCOCC3)nc21 (centres undefined) | -5.6 |
| CCC(C)NC(=O)Cn1c(Nc2cc(C)cc(C)c2)nc(C)cc1=O (centres undefined) | 9.91 |
| COCCNC(=O)c1cc2c(nc1O)CC(c1cccs1)CC2=O (centres undefined) | 11.9 |
| O=C1CC(c2cccc(Cl)c2)c2snc(C(=O)O)c2N1 (centres undefined) | 2.91 |
| Cc1ccc2nc(C)cc(NCCNS(=O)(=O)c3cn(C)nc3C)c2c1 | 8.06 |
| O=C(CCC1CCCC1)N1CCC(c2cc3ncccc3c(O)n2)CC1 | -4.82 |
| Cc1nc(C2CCCN2C(=O)c2ccc(F)cc2)ncc1C(N)=O (centres undefined) | -7.62 |
| Cc1noc(C)c1C(=O)N1CCCC(c2c(C)c(=O)nc3n2CCC3)C1 (centres undefined) | -21.1 |
| CN1CCC(Cc2cncc(-c3ccccc3C(=O)O)n2)C1 (centres undefined) | -7.19 |
| O=C(Cn1ccnc1)N1C[C@@H]2CC[C@H](Oc3ccc(Cl)cc3)[C@@H]2C1 | -3.8 |
| Cc1cnccc1CN1CC[C@@](C)(O)[C@H](Oc2cccc(F)c2)C1 | 1.52 |

| Structure (SMILES) | cytotoxicity at 10 µM [%] |
| --- | --- |
| CCc1nnc(Nc2cccc(C3CCN(CCO)CC3)n2)s1 | -6.41 |
| O=C(NCc1nnc2n1CCCCC2)N(CC1CCOC1)C1CC1 (centres undefined) | 5.63 |
| O=C(c1cc(Br)c[nH]1)N1CCN(Cc2ccco2)CC1 | -64.2 |
| CN(Cc1ccc(F)c(F)c1)C(=O)CCc1nc(-c2nnc[nH]2)no1 | -43.6 |
| CC(C)CCc1noc(C[S+]([O-])CC(=O)NCc2ccccc2)n1 (centres undefined) | 5.28 |
| CC(C)CC(C#N)NC(=O)CCNC(=O)C(C)(C)C (centres undefined) | -3.3 |
| Cc1ccc(C(=O)NCC(C)Cn2ccnc2C)c(=O)[nH]1 (centres undefined) | -0.89 |
| CCc1nc(NC(=O)Cc2csc(-c3nnc[nH]3)n2)sc1C | -45.1 |
| CC(C)c1nc(CN(C)S(=O)(=O)c2cccs2)cs1 | -48.8 |
| CCn1cc(CN2CCCN(C(=O)C3(C)CCOCC3)CC2)cn1 | -45.4 |
| CCOc1c(F)cccc1C(=O)N(c1cccnc1)C(C)C | 1.52 |
| CNC(=O)NC(=O)CSC(C)c1ccccc1F (centres undefined) | -14.4 |
| Cc1cc(C2CCCN2C(=O)NCc2cccnc2)on1 (centres undefined) | 0.458 |
| COc1ccc(C2CCCN2C(=O)NCCCn2cccn2)cc1 (centres undefined) | 7.53 |
| Cc1cc(C)cc(C(=O)Nc2cccc(CN3CCCC3C(N)=O)c2)c1 (centres undefined) | 4.38 |
| O=C(NCC1CCCCC1)NC1CCCc2c1cnn2CCO (centres undefined) | -2.92 |
| O=C(CN1C(=O)c2ccccc2CS1(=O)=O)c1ccc(Cl)cc1 | 4.17 |
| CC(=O)c1cccc(OCCCC(=O)N(C)Cc2cnc(C)s2)c1 | 14.2 |
| OC(CN(Cc1ccccc1)Cc1ccccn1)c1cccs1 (centres undefined) | 0.174 |
| N#Cc1cccc(OCCN2CCCC2C(=O)N2CCSCC2)c1 (centres undefined) | 9.06 |
| CC(C)(C)OC(=O)N1CCCc2ccc(NCc3ccon3)cc21 | 10.9 |
| Cc1ccc(S(=O)(=O)Nc2ccc(-n3cccc3C(=O)O)c(C)c2)cc1 | -3.94 |

| Structure (SMILES) | cytotoxicity at 10 µM [%] |
| --- | --- |
| Cc1ccc(C2CN(C(=O)c3c(C)cc(C)[nH]c3=O)CCO2)c(C)c1 (centres undefined) | -19.8 |
| CC(C)(C)n1nc(C2CC2)cc1C(=O)NC1CCN(CC(N)=O)CC1 | -2.06 |
| CCS(=O)(=O)c1ccc2c(c1)OCCCO2 | -2.3 |
| CS(=O)(=O)CCC(=O)N(Cc1c(F)cccc1F)C1CCCC1 | -12.9 |
| CC(CCNC(=O)NCCc1ccncc1)c1ccccc1 (centres undefined) | -5.82 |
| CN(Cc1ccco1)C(=O)c1ccc(=O)n(C)c1 | -47.5 |
| CC(=O)Nc1ccc(C(=O)N(C)Cc2ccc(F)cc2F)s1 | 6.43 |
| Cc1nnc(CSCc2ccc(OCC(F)(F)F)nc2)o1 | 2.49 |
| Clc1ccc(CNc2cnn(CCN3CCOCC3)c2)cc1Cl | 3.2 |
| CC(=O)c1ccc(-n2c(C)cn(CCS(C)(=O)=O)c2=O)cc1 | 11.5 |
| O=C(Cn1cc(-n2cccc2)cn1)NCC1CCC1 | 14.7 |
| O=C(CCN1CCCCC1c1cc2ccccc2[nH]1)N1CCOCC1 (centres undefined) | 7.82 |
| CN(C1CCN(c2ccccn2)CC1)S(=O)(=O)N1CCOCC1 | -5.23 |
| O=C(CN(Cc1ccccc1)CC1CCOCC1)NC(=O)NC1CC1 | -6.49 |
| CN(C(=O)Cc1ccc(NC(=O)NC2CCC2)cc1)c1ccccc1 | -6.11 |
| COc1cccc(NC(=O)N2CC[C@@H]3CN(C)S(=O)(=O)[C@@H]3CC2)c1 | 7.3 |
| COCCNC(=O)[C@H]1CN(c2ncccn2)C[C@H]2OCC[C@@H]12 | -80.7 |
| COCCC(=O)N1CCN(CC2CC2)c2ncccc2C1 | -96.7 |
| O=C1CC2(CCN(Cc3ccsc3)C2)CN1c1ccc2c(c1)OCO2 (centres undefined) | -75 |
| CC(=O)N1CCC2(CC1)CCN(C(=O)c1cccc(C(F)(F)F)c1)C2 | -74.5 |
| CC(C)[C@@H](CO)Nc1cc(-c2cn[nH]c2)ncn1 | -11.3 |
| CN(CCO)C[C@@H]1CN(C2CCN(c3ccccc3Cl)CC2)C[C@@H]1CO | -9.22 |

| Structure (SMILES) | cytotoxicity at 10 µM [%] |
| --- | --- |
| Cc1nn(C)c2nc(N3CCC(C(O)c4ccccn4)CC3)sc12 (centres undefined) | 22.2 |
| CN1C[C@@H](N)C[C@H]1C(=O)N1CCC(CCCc2ccccc2)CC1 | -8.29 |
| CCc1nc(CCNS(=O)(=O)c2cccc(C(=O)N(C)CC)c2)cs1 | -36.2 |
| CN(Cc1csc(-c2cccs2)n1)Cc1cccnc1N | -1.06 |
| CCc1cnc(C)nc1NCCSc1nnc(C)n1CC | -4.19 |
| O=C(NCCN1CCCCC1=O)C1CCC(=O)N(C2CCCC2)C1 (centres undefined) | -10.8 |
| O=C(CCC(=O)N1CCNC(=O)C1c1cccc(F)c1)NC1CCCC1 (centres undefined) | 2.68 |
| CCC(C(=O)NC1(C(N)=O)CCCC1)n1cccn1 (centres undefined) | -9.13 |
| COc1ccccc1OC1(C(=O)O)CCN(c2ncnc(C)c2C)CC1 | -11.2 |
| Cc1nc(CCNC(=O)C(N)c2c(C)n[nH]c2C)sc1C (centres undefined) | 2.08 |
| CCN(Cc1ccncc1)C1CCCN(C/C=C/c2ccc(F)cc2)C1 (centres undefined) | 6.61 |
| COc1cc(C)ccc1S(=O)(=O)N[C@H]1CN(C(C)=O)C[C@@H]1C1CC1 | 5.71 |
| Cc1cc(N2CCCC(N(C)C)C2)n2nccc2n1 (centres undefined) | -43.4 |
| Cc1n[nH]c(CN2CCN(CC3CC3)[C@@H]3CS(=O)(=O)C[C@@H]32)n1 | -15.8 |
| CC(CCc1ccc(O)cc1)NC1CCN(S(C)(=O)=O)CC1 (centres undefined) | 1.46 |
| CCNC(=O)[C@@H]1C[C@H](N)CN1C1CCN(c2ccccc2OC)CC1 | -43.9 |
| COCCc1noc(CN2C(=O)OC[C@@H]2C(C)C)n1 | -8.93 |
| CCN(C)CC(=O)N1CCCC(c2nnc(CN3CCOCC3)n2C)C1 (centres undefined) | -8.28 |
| OC1(CNCCSCc2ccccc2)CCCNC1 (centres undefined) | 1.84 |
| COc1ccc(C2(C(=O)N3CC(c4cccnc4)C3)CC2(C)C)cc1 (centres undefined) | 12.3 |
| Cc1ccccc1C(=O)N1CCOC2(CNCCOC2)C1 (centres undefined) | -16.5 |
| COc1ccc(-c2cc(C3CCCCCN3S(=O)(=O)N(C)C)on2)cc1 (centres undefined) | 2.24 |

| Structure (SMILES) | cytotoxicity at 10 µM [%] |
| --- | --- |
| Cn1ccnc1CN1CCCN(C(=O)c2ccc3cc[nH]c3c2)CC1 | -6.44 |
| Cc1ccccc1C1(C(=O)NCCN2CCC(C)CC2)CCOCC1 | 3.57 |
| Cc1nc(C2CCCN2CC(=O)NCCOc2ccc(F)cc2)no1 (centres undefined) | -9.63 |
| Cc1nc(C)n(C2CCCN(C(=O)c3cccc4cn[nH]c34)C2)n1 (centres undefined) | -8.86 |
| CCNC(=O)CCc1c(C)nc2cc(O)nn2c1C | -12.6 |
| Cc1cccc(N2CCN(CCNC(=O)C(C)n3cncn3)CC2)c1 (centres undefined) | -1.91 |
| CC(C)(C#N)C(=O)N1CCCC(c2cc(C(F)(F)F)[nH]n2)C1 (centres undefined) | -5.67 |
| CN1CCOC(CN(C(=O)CC2CCCC2)c2nccs2)C1 (centres undefined) | -3.78 |
| CCCC1CCCN(Cc2csc(-c3cnn(C)c3)n2)CC1 (centres undefined) | -1.47 |
| Cc1cc(C(=O)N2CCc3nc(N4CCOCC4)nc(C)c3C2)c(C)o1 | -110 |
| CC(=O)N1[C@H](Cn2cncn2)C[C@@H]2CN(Cc3ccncc3)CC[C@@H]21 | 2.24 |
| O=C(c1cccc(Cl)c1)N1CCCn2c(CN3CCCCC3)nnc2C1 | 4.01 |
| O=C(CC1CC1)N1CCO[C@H]2[C@H](OCCCn3cccn3)CC[C@@H]21 | 6.23 |
| Cc1cnc(N2C[C@H]3CCCC(N(C)Cc4ccccn4)[C@H]3C2)nc1 (some centres undefined) | -104 |
| CC(C)NCC1OCCc2cn(C)nc21 (centres undefined) | 9.91 |
| COc1ccccc1CNC(Cc1cccs1)c1nc(C)c(C)s1 (centres undefined) | 3.89 |
| CC(C)COCC1CN(Cc2ccc3c(c2)OCO3)Cc2ncn(C)c21 (centres undefined) | -10.7 |
| COC[C@@]12CCO[C@@H]1CCN(Cc1ccc(C)s1)C2 | -91.9 |
| CN(C)CCOCc1cncc2c1CCN(C(=O)C1CCOCC1)C2 | -1.87 |
| c1cc(CO[C@@H]2CC[C@H]3[C@H]2OCCN3Cc2ccoc2)ccn1 | 10.8 |
| c1ccc(CN2CCOC3CNCC[C@H]32)cc1 (some centres undefined) | 6.31 |
